The target in experiment [1] is T1, Adrenergic receptor alpha-1 (Homo sapiens, UniProt P35348+P25100+P35368).
T1 sequence (P35348 whole entry): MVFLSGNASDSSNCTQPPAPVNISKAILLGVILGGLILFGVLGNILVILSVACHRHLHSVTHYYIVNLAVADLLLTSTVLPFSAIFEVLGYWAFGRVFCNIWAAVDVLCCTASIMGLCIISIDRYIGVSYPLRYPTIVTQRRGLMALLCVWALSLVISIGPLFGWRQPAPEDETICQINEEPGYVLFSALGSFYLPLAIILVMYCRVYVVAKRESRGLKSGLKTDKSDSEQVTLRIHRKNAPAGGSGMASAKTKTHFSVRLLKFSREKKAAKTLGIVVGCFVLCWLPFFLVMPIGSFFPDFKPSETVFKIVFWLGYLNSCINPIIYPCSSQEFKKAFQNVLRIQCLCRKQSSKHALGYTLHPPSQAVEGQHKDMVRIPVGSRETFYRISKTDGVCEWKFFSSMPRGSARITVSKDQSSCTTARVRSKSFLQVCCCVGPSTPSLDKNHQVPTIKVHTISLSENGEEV
T1 sequence (P25100 whole entry): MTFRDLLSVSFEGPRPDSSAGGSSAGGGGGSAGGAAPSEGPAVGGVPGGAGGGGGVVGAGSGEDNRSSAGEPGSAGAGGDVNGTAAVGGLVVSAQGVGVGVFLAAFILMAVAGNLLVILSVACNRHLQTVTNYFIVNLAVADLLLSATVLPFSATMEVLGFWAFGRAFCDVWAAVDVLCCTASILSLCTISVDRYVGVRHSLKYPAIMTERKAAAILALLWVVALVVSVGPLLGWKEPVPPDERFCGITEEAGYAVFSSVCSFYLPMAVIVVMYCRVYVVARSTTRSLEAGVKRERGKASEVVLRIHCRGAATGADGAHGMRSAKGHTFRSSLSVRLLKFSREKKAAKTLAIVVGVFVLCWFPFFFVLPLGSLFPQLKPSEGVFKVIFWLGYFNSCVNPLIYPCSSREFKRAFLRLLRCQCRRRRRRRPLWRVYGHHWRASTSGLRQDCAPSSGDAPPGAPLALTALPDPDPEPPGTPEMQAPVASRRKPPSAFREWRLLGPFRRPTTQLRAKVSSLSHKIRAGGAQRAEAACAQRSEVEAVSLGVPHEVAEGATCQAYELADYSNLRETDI
T1 sequence (P35368 whole entry): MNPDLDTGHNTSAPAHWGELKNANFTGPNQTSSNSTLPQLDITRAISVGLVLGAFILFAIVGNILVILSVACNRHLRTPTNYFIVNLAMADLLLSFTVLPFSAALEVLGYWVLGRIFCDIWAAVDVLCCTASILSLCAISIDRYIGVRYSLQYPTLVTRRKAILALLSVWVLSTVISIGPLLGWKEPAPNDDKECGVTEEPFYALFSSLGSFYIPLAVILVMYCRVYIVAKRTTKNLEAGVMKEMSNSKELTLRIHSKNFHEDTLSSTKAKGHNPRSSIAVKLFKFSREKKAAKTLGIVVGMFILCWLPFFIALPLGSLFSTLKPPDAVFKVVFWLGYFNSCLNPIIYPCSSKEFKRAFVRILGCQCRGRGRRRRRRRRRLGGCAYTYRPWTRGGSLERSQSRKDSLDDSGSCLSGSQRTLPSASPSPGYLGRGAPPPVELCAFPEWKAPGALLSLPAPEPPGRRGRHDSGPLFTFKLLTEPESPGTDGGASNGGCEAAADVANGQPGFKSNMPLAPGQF
Description: Inhibition of Alpha-1 adrenergic receptor. It is filed as protein assay.

Experiment [2] in a line: Inhibition of hydroxytryptamine 1D receptor.
A further experiment has as its target D(2) dopamine receptor (Rattus norvegicus, UniProt P61169). Description: Displacement of [3H]spiperone from dopamine D2 receptor of rat striatal membranes. It is filed as cell membranes, Membrane. In a few lines: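 Rat striatal membranes (0.3–1.0 mg protein/mL) were incubated with 0.1 nM [3H]spiperone in Tris-HCl buffer (pH 7.1) containing 120 mmol/L NaCl, 5 mmol/L KCl, 1 mmol/L CaCl2, 1 mmol/L MgCl2 and 0.1% ascorbic acid, at 37 °C for 15 min. Bound ligand was separated by filtration with three ice-cold washes. Nonspecific binding was defined with 1 mmol/L (+)-butaclamol. IC50 (50% inhibition of binding) came from 5–10 concentrations, each in triplicate.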

Sequence of D(2) dopamine receptor (P61169 whole entry): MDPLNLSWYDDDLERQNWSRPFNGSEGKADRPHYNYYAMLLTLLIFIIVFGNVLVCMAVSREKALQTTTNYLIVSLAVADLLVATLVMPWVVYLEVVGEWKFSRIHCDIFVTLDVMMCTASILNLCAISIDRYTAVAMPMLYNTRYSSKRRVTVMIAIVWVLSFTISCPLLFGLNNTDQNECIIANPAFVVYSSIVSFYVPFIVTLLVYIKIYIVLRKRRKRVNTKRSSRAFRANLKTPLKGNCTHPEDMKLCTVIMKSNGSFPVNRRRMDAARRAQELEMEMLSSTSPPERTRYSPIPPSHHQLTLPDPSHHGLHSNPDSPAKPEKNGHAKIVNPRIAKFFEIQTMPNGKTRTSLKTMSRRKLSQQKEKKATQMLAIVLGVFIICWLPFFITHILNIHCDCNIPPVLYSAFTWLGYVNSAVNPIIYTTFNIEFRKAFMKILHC

Consider `O=C1c2ccccc2S(=O)(=O)N1CCCCN1CCN(c2ncccn2)CC1` [IPSAPIRONE], for which the IC50 was 500 nM in experiment [1], 3000 nM in experiment [2] and 2900 nM at D(2) dopamine receptor.

(Values after ChEMBL document CHEMBL1138746, “Indolebutylamines as selective 5-HT(1A) agonists” (J Med Chem, 2004).)
